From ChEMBL document CHEMBL1143122, “Novel analogs of D-e-MAPP and B13. Part 1: synthesis and evaluation as potential anticancer agents” (Bioorg Med Chem, 2008)

Legend:
U-251 = test: Antiproliferative activity against human U251 cells after 48 hrs; type: functional; details: U-251, 48 h
In short: (§1)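 NCI 60-cell-line screen. Lines grown in RPMI 1640 with 5% fetal bovine serum and 2 mM L-glutamine, plated at 5,000–40,000 cells/well according to doubling time, left 24 h at 37 °C in 5% CO2. Drug stocks in DMSO at 400-fold the top final concentration. Five 10-fold dilutions, 10−4 to 10−8 M, incubated 48 h. Growth read spectrophotometrically as net protein; GI50 taken as 50% reduction.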

LOX IMVI = test: Antiproliferative activity against human LOXIMVI cells after 48 hrs; type: functional
In short: (§2)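 NCI 60-cell screen. Cells were grown in RPMI 1640 with 5% FBS and 2 mM L-glutamine, then plated at 5,000–40,000 cells/well according to doubling time and preincubated for 24 h at 37 °C in 5% CO2. Compounds were dissolved in DMSO at 400× the top final concentration and tested at five 10-fold dilutions from 10−4 to 10−8 M for 48 h. Growth was read spectrophotometrically; GI50 is 50% net protein reduction.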

Malme-3M = test: Antiproliferative activity against human MALME3M cells after 48 hrs; type: functional; in short: as §2
SK-MEL-2 = test: Antiproliferative activity against human SKMEL2 cells after 48 hrs; type: functional; details: SK-MEL-2, 48 h; in short: as §2
SK-MEL-28 = test: Antiproliferative activity against human SKMEL28 cells after 48 hrs; type: functional; details: SK-MEL-28, 48 h; in short: as §2
SK-MEL-5 = test: Antiproliferative activity against human SKMEL5 cells after 48 hrs; type: functional; details: SK-MEL-5, 48 h; in short: as §2
UACC-62 = test: Antiproliferative activity against human UACC62 cells after 48 hrs; type: functional; details: UACC-62, 48 h; in short: as §1
OVCAR-3 = test: Antiproliferative activity against human OVCAR-3 cells after 48 hrs; type: functional; details: OVCAR-3, 48 h; in short: as §2
OVCAR-4 = test: Antiproliferative activity against human OVCAR4 cells after 48 hrs; type: functional; details: OVCAR-4, 48 h; in short: as §2
OVCAR-5 = test: Antiproliferative activity against human OVCAR5 cells after 48 hrs; type: functional; details: OVCAR-5, 48 h; in short: as §2
786-0 = test: Antiproliferative activity against human 786-0 cells after 48 hrs; type: functional; details: 786-0, 48 h; in short: as §2
ACHN = test: Antiproliferative activity against human ACHN cells after 48 hrs; type: functional; in short: as §2
CAKI-1 = test: Antiproliferative activity against human CAKI1 cells after 48 hrs; type: functional; details: CAKI-1, 48 h; in short: as §2
RXF 393 = test: Antiproliferative activity against human RXF393 cells after 48 hrs; type: functional; details: RXF 393, 48 h; in short: as §2
UO-31 = test: Antiproliferative activity against human UO31 cells after 48 hrs; type: functional; details: UO-31, 48 h; in short: as §1
PC-3 = test: Antiproliferative activity against human PC3 cells after 48 hrs; type: functional; details: PC-3, 48 h; in short: as §2
DU-145 = test: Antiproliferative activity against human DU145 cells after 48 hrs; type: functional; details: DU-145, 48 h; in short: as §2
MDA-MB-231 = test: Antiproliferative activity against human MDA-MB-231 cells after 48 hrs; type: functional; details: MDA-MB-231, 48 h; in short: as §2
MDA-MB-435 = test: Antiproliferative activity against human MDA-MB-435 cells after 48 hrs; type: functional; details: Homo sapiens, MDA-MB-435, 48 h; in short: as §2
NCI-H226 = test: Antiproliferative activity against human NCI-H226 cells after 48 hrs; type: functional; details: NCI-H226, 48 h; in short: as §2
NCI-H322M = test: Antiproliferative activity against human NCI-H322M cells after 48 hrs; type: functional; in short: as §2
NCI-H460 = test: Antiproliferative activity against human NCI-H460 cells after 48 hrs; type: functional; details: NCI-H460, 48 h; in short: as §2
NCI-H522 = test: Antiproliferative activity against human NCI-H522 cells after 48 hrs; type: functional; details: NCI-H522, 48 h; in short: as §2
COLO 205 = test: Antiproliferative activity against human COLO205 cells after 48 hrs; type: functional; details: COLO 205, 48 h; in short: as §2
HCT-116 = test: Antiproliferative activity against human HCT116 cells after 48 hrs; type: functional; details: HCT-116, 48 h; in short: as §2
HCT-15 = test: Antiproliferative activity against human HCT15 cells after 48 hrs; type: functional; details: Homo sapiens, HCT-15, 48 h; in short: as §2
KM12 = test: Antiproliferative activity against human KM12 cells after 48 hrs; type: functional; details: Homo sapiens, KM12, 48 h; in short: as §2
SF-295 = test: Antiproliferative activity against human SF295 cells after 48 hrs; type: functional; details: SF-295, 48 h; in short: as §2
SNB-19 = test: Antiproliferative activity against human SNB19 cells after 48 hrs; type: functional; details: SNB-19, 48 h; in short: as §2
MCF7 = test: Antiproliferative activity against human MCF7 cells after 48 hrs; type: functional, cell-based; details: MCF7, 48 h
CCRF-CEM = test: Antiproliferative activity against human CCRF-CEM cells after 48 hrs; type: functional; in short: as §2
[1] = Antiproliferative activity against human […] cells after 48 hrs; type: functional; in short: as §2
[2] = read-out: Log LC50 (the source's name) (converted)

CCCCCCCCCCCCCCN[C@H](CO)[C@H](O)c1ccccc1
GI50 (U-251): 1780 nM | CC50 (U-251; [2]): 5.62 µM | TGI (U-251; read-out: Log TGI (converted)): 3.16 µM | GI50 (LOX IMVI): 1780 nM | LC50 (LOX IMVI): 5.75 µM | TGI (LOX IMVI; read-out: Log TGI (converted)): 3.16 µM | GI50 (Malme-3M): 2090 nM | LC50 (Malme-3M): 9.55 µM | TGI (Malme-3M; read-out: Log TGI (converted)): 3.8 µM | GI50 (SK-MEL-2): 2140 nM | LC50 (SK-MEL-2): > 100 µM | TGI (SK-MEL-2; read-out: Log TGI (converted)): 4.79 µM | GI50 (SK-MEL-28): 1820 nM | LC50 (SK-MEL-28): 5.62 µM | TGI (SK-MEL-28; read-out: Log TGI (converted)): 3.24 µM | GI50 (SK-MEL-5): 2140 nM | TGI (SK-MEL-5; read-out: Log TGI (converted)): 4.07 µM | GI50 (UACC-62): 1820 nM | LC50 (UACC-62): 7.59 µM | TGI (UACC-62; read-out: Log TGI (converted)): 3.72 µM | GI50 (OVCAR-3): 1910 nM | TGI (OVCAR-3; read-out: Log TGI (converted)): 4.07 µM | GI50 (OVCAR-4): 1910 nM | TGI (OVCAR-4; read-out: Log TGI (converted)): 3.8 µM | GI50 (OVCAR-5): 2090 nM | CC50 (OVCAR-5; [2]): 7.08 µM | TGI (OVCAR-5; read-out: Log TGI (converted)): 3.8 µM | GI50 (786-0): 1620 nM | CC50 (786-0; [2]): 5.62 µM | TGI (786-0; read-out: Log TGI (converted)): 3.02 µM | GI50 (ACHN): 1740 nM | CC50 (ACHN; [2]): 5.62 µM | TGI (ACHN; read-out: Log TGI (converted)): 3.16 µM | GI50 (CAKI-1): 1660 nM | CC50 (CAKI-1; [2]): 7.76 µM | TGI (CAKI-1; read-out: Log TGI (converted)): 3.55 µM | GI50 (RXF 393): 1150 nM | CC50 (RXF 393; [2]): 5.13 µM | TGI (RXF 393; read-out: Log TGI (converted)): 2450 nM | GI50 (UO-31): 3.8 µM | LC50 (UO-31): 79.4 µM | TGI (UO-31; read-out: Log TGI (converted)): 17.8 µM | GI50 (PC-3): 1580 nM | LC50 (PC-3): 5.5 µM | TGI (PC-3; read-out: Log TGI (converted)): 2950 nM | GI50 (DU-145): 1660 nM | CC50 (DU-145; [2]): 6.17 µM | TGI (DU-145; read-out: Log TGI (converted)): 3.16 µM | GI50 (MDA-MB-231): 1740 nM | LC50 (50% lethal concentration) (MDA-MB-231): 6.61 µM | TGI (MDA-MB-231; read-out: Log TGI (converted)): 3.39 µM | GI50 (MDA-MB-435): 1780 nM | LC50 (MDA-MB-435): 5.62 µM | TGI (MDA-MB-435; read-out: Log TGI (converted)): 3.16 µM | GI50 (NCI-H226): 3.24 µM | CC50 (NCI-H226; [2]): > 100 µM | TGI (NCI-H226; read-out: Log TGI (converted)): 11.7 µM | GI50 (NCI-H322M): 2140 nM | CC50 (NCI-H322M; [2]): 7.24 µM | TGI (NCI-H322M; read-out: Log TGI (converted)): 3.89 µM | GI50 (NCI-H460): 1860 nM | TGI (NCI-H460; read-out: Log TGI (converted)): 3.47 µM | GI50 (NCI-H522): 2000 nM | TGI (NCI-H522; read-out: Log TGI (converted)): 3.8 µM | GI50 (COLO 205): 1860 nM | CC50 (COLO 205; [2]): 6.17 µM | TGI (COLO 205; read-out: Log TGI (converted)): 3.39 µM | GI50 (HCT-116): 1740 nM | LC50 (HCT-116): 5.62 µM | TGI (HCT-116; read-out: Log TGI (converted)): 3.16 µM | GI50 (HCT-15): 1910 nM | LC50 (HCT-15): 6.03 µM | TGI (HCT-15; read-out: Log TGI (converted)): 3.39 µM | GI50 (KM12): 1860 nM | CC50 (KM12; [2]): 5.89 µM | TGI (KM12; read-out: Log TGI (converted)): 3.31 µM | GI50 (SF-295): 1860 nM | LC50 (SF-295): 6.76 µM | TGI (SF-295; read-out: Log TGI (converted)): 3.55 µM | GI50 (SNB-19): 1780 nM | TGI (SNB-19; read-out: Log TGI (converted)): 3.24 µM | GI50 (MCF7): 1820 nM | TGI (MCF7; read-out: Log TGI (converted)): 3.31 µM | GI50 (CCRF-CEM): 1580 nM | CC50 (CCRF-CEM; [2]): 7.94 µM | TGI (CCRF-CEM; read-out: Log TGI (converted)): 3.55 µM | GI50 [1]: 3.16 µM | LC50 [1]: 91.2 µM | TGI ([1]; read-out: Log TGI (converted)): 17.4 µM
